Molecules are shown by their SMILES. pIC50: −log10 of the molar value. The source made the active and inactive calls.

Data set [1] has as its target T1, Amine oxidase [flavin-containing] B (Rattus norvegicus, UniProt P19643).
T1 sequence (P19643 whole entry): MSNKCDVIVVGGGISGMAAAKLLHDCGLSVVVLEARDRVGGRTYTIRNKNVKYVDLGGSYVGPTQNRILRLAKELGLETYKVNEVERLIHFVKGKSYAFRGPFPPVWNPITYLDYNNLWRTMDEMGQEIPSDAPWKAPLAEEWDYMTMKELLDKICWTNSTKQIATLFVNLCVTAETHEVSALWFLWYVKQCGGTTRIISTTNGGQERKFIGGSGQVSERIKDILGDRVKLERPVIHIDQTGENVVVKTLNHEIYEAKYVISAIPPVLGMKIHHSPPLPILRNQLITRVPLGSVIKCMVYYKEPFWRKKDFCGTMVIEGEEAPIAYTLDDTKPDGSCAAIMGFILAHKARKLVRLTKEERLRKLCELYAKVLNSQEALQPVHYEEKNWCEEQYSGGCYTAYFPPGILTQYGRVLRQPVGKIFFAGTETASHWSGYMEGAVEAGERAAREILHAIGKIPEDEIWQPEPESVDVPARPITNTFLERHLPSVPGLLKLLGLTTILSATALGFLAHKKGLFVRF
Kind of data set: Inhibition of rat liver MAO-B using 2-phenyl[1-14C]-ethylamine/[7-14C]-benzylamine as substrate preincubated for 30 mins followed by substrate addition. The method in brief: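 MAO B source was rat liver mitochondria, obtained by 1:10 homogenization in 0.01 M phosphate pH 7.4 with 0.25 M sucrose, then centrifugation at 1000g and 10,000g (20 min each). Mitochondria were preincubated with inhibitor (6 concentrations) for 30 min at 30 °C. Saturating 2-phenyl[1-14C]ethylamine was then added and activity measured radiochemically.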

Data set [2] deals with T2, Diamine oxidase [copper-containing] (Sus scrofa, UniProt Q9TRC7).
T2 sequence (Q9TRC7 whole entry): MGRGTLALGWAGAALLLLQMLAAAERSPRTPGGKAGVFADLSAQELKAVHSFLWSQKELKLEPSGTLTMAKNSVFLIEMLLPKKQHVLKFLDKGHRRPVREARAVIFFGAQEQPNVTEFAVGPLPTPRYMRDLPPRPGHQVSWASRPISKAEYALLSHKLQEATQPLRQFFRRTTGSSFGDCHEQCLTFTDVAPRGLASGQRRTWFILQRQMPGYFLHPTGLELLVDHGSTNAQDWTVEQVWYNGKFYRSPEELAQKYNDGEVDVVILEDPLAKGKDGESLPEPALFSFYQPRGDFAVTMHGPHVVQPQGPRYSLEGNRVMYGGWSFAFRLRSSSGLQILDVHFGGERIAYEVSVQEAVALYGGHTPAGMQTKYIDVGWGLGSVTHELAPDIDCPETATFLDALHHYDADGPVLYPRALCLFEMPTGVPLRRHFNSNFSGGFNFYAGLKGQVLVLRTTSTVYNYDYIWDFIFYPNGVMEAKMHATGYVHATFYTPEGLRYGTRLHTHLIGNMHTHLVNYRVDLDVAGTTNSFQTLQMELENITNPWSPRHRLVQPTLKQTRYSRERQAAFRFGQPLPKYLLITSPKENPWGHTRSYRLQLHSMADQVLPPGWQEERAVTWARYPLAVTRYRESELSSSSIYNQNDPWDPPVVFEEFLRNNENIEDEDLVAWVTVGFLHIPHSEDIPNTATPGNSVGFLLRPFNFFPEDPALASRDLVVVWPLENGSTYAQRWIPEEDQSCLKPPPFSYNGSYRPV
Nature of the data set: Inhibition of porcine kidney DAO using [1,4-14C]-putrescine as substrate preincubated for 30 mins followed by substrate addition. The method in brief:
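Porcine kidney diamine oxidase was preincubated with inhibitor at 6 concentrations for 30 min at 30 °C. Saturating [1,4-14C]putrescine was then added and activity was determined radiochemically. In some cases H2O2 production was measured by the 4-aminoantipyrine method.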

In the next data set the target is T3, Protein-lysine 6-oxidase (Sus scrofa, UniProt P45845).
T3 sequence (P45845 whole entry): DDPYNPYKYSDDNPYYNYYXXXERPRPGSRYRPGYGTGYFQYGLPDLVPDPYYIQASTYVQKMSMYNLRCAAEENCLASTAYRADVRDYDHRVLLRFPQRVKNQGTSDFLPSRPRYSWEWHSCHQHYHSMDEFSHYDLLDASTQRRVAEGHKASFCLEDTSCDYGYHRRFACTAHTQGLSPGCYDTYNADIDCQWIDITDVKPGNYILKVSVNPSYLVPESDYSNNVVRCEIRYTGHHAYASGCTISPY
Kind of data set: Inhibition of porcine aorta lysyl oxidase preincubated for 30 mins followed by substrate addition. The method in brief:
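Porcine aorta lysyl oxidase, prepared in-house. Enzyme was preincubated with inhibitor at 6 concentrations for 30 min at 30 °C. Saturating tritiated protein-bound lysine substrate was then added and activity was measured radiochemically. In some cases H2O2 production was followed instead, by the 4-aminoantipyrine method.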

A short description of data set [3]: Inhibition of porcine serum BAO using [7-14C]-benzylamine as substrate preincubated for 30 mins followed by substrate addition. On the set-up: species or system Sus scrofa. The method in brief: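 Porcine serum benzylamine oxidase was preincubated with inhibitor at 6 concentrations for 30 min at 30 °C. [7-14C]Benzylamine was then added at a saturating level and radiochemical activity was measured. In some cases H2O2 formation was followed by the 4-aminoantipyrine method.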

Data set [4] in a line: Acute toxicity in ip dosed Swiss mouse assessed as appearance of tonic-clonic convulsion followed by respiratory block measured after 15 to 20 mins. The data set is classed as organism-based. The conditions noted are these: in vivo.
The species entered for data set [5] is Sus scrofa. Kind of data set: Reversible inhibition of porcine serum BAO using [7-14C]-benzylamine as substrate assessed as residual activity at 4 times IC50 preincubated for 5 mins followed by 10 fold dilution relative to control. The method in brief: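 Solutions were diluted 1:10 and 1:100, and portions were dialyzed against water at 4 °C for 24 h. Activity was read with saturating [7-14C]benzylamine; the reaction was stopped with 3 N HCl and labeled benzaldehyde extracted into ethyl acetate and counted.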

Data set [6] is filed under the species Sus scrofa. Nature of the data set: Mixed-type inhibition of porcine serum BAO using [7-14C]-benzylamine as substrate by Lineweaver-Burk plot analysis.
Data set [7] is filed under the species Sus scrofa. Kind of data set: Non-competitive inhibition of porcine serum BAO using [7-14C]-benzylamine as substrate by Lineweaver-Burk plot analysis.
Data set [8] can be described thus: Oral bioavailability in rat. The data set is classed as ADME, organism-based. The following applies: in vivo.
Data set [9] can be described thus: Half life in rat. It counts as ADME, organism-based. The conditions noted are these: in vivo.

With `CC(C)Oc1cccc(OC(C)C)c1CN`, the pIC50 (in data set [1]; in [2]; on Protein-lysine 6-oxidase; in [3]) was less than 3.00 throughout.

In the case of `NCc1c(O)cccc1O`, the negative-log IC50 (pIC50) (in [1]; in [2]; at Protein-lysine 6-oxidase; in data set [3]) was less than 3.00 each time.

Consider `CCOc1cccc(OCC)c1CN.Cl`, for which the LD50 (in general, the dose at which mortality reaches 50%) in data set [4] was determined as 74 mg/kg. Moreover, in the data set listed under Sus scrofa [5], the Activity stood at 50%. The pIC50 (usually the negative decadic logarithm of the IC50, by convention in mol/L) is less than 3.00 in [1], less than 3.00 in [2], less than 3.00 at Protein-lysine 6-oxidase and 6.74 in [3]. Moreover, in the data set listed under Sus scrofa [6], the “inhibition mode (qualitative)” value was “Active”.

Take `CCCc1cccc(CCC)c1CN.Cl`: in data set [4], the LD50 came to 55 mg/kg. Further, in the data set filed under Sus scrofa [5], the Activity is greater than 80%. For the same compound, the pIC50 is less than 3.00 in data set [1], less than 3.00 in [2], less than 3.00 against Protein-lysine 6-oxidase and 4.82 in data set [3]. The “inhibition mode (qualitative)” value in the data set filed under Sus scrofa [6] was “Active”.

In the case of `CCOCc1cccc(COCC)c1CN`, the negative logarithm of the IC50 (pIC50) (in [1]; in [2]; at Protein-lysine 6-oxidase; in [3]) was less than 3.00 in each case.

On to `CCOc1ccccc1CN`, for which the pIC50 (in [1]; in [2]; against Protein-lysine 6-oxidase; in data set [3]) was less than 3.00 in each case.

Take `Cl.NCc1c(OCCCCO)cccc1OCCCCO`: the 50% lethal dose (LD50) in [4] turned out to be 540 mg/kg. In the data set listed under Sus scrofa [5], the Activity is 50%. Moreover, the negative logarithm of the IC50 (pIC50) in data set [1] is less than 3.00; in [2], less than 3.00; at Protein-lysine 6-oxidase, less than 3.00; in data set [3] it was 7.18. For the same compound, in the data set listed under Sus scrofa [6], the “inhibition mode (qualitative)” value is “Active”.

With `CCCOc1cccc(OCCC)c1CN.Cl`, the LD50 in data set [4] turned out to be 37 mg/kg. Moreover, the Activity in the data set listed under Sus scrofa [5] was found to be 50%. In addition, the negative-log IC50 (pIC50) (in data set [1]; in data set [2]; at Protein-lysine 6-oxidase) was less than 3.00 in each case. In the data set listed under Sus scrofa [6], the “inhibition mode (qualitative)” value is “Active”.

As to `CCCCOc1cccc(OCCCC)c1CN.Cl`, in data set [4], the median lethal dose (LD50) is 25 mg/kg. Further, the Activity in the data set filed under Sus scrofa [5] turned out to be 50%. Moreover, the negative logarithm of the IC50 (pIC50) in data set [1] is less than 3.00; in data set [2], less than 3.00; against Protein-lysine 6-oxidase, less than 3.00; in data set [3] it was 6.85. In the data set filed under Sus scrofa [7], the inhibition result was “Active”.

Turning to `NCc1ccccc1O`, the negative logarithm of the IC50 (pIC50) (in data set [1]; in data set [2]; against Protein-lysine 6-oxidase; in data set [3]) was less than 3.00 throughout.

Take `NCc1ccccc1CO`: the pIC50 (in [1]; in data set [2]; against Protein-lysine 6-oxidase; in data set [3]) was less than 3.00 throughout.

As to `Cl.NCc1c(OCCCO)cccc1OCCCO`, in data set [4], the 50% lethal dose (LD50) worked out at 690 mg/kg. Also, in the data set filed under Sus scrofa [5], the Activity worked out at 50%. Moreover, the negative-log IC50 (pIC50) in data set [1] is less than 3.00; in data set [2], less than 3.00; against Protein-lysine 6-oxidase it was less than 3.00; in [3], 6.26. Besides, the “inhibition mode (qualitative)” value in the data set filed under Sus scrofa [6] was “Active”.

On to `Cl.NCc1c(OCCO)cccc1OCCO`, for which the LD50 in data set [4] is greater than 1000 mg/kg. Moreover, in the data set listed under Sus scrofa [5], the Activity is 50%. The pIC50 in data set [1] is less than 3.00; in data set [2] it was less than 3.00; against Protein-lysine 6-oxidase, less than 3.00; in data set [3], 5.59. In addition, the “inhibition mode (qualitative)” value in the data set listed under Sus scrofa [6] is “Active”.

For the compound `CCCCc1cccc(CCCC)c1CN.Cl`, the LD50 in data set [4] is 54 mg/kg. For the same compound, in the data set filed under Sus scrofa [5], the Activity was greater than 80%. Further, the pIC50 in [1] is less than 3.00; in [2], less than 3.00; at Protein-lysine 6-oxidase it was less than 3.00; in data set [3], 4.85. The “inhibition mode (qualitative)” value in the data set filed under Sus scrofa [6] was “Active”.

In the case of `CCc1cccc(CC)c1CN.Cl`, in [4], the median lethal dose (LD50) came to 92 mg/kg. Moreover, the Activity in the data set filed under Sus scrofa [5] is greater than 80%. Moreover, the negative logarithm of the IC50 (pIC50) (in data set [1]; in data set [2]; against Protein-lysine 6-oxidase) was less than 3.00 in each case. The “inhibition mode (qualitative)” value in the data set filed under Sus scrofa [6] was “Active”.

With `COc1cccc(OC)c1CN.Cl`, the median lethal dose (LD50) in data set [4] worked out at 120 mg/kg. The Activity in the data set filed under Sus scrofa [5] was greater than 80%. The negative-log IC50 (pIC50) in data set [1] is 3.72; in [2], less than 3.00; at Protein-lysine 6-oxidase it was less than 3.00; in data set [3], 3.92. In addition, the “inhibition mode (qualitative)” value in the data set filed under Sus scrofa [6] was “Active”.

As for `COCc1cccc(COC)c1CN.Cl`, the LD50 in data set [4] is 240 mg/kg. In the data set filed under Sus scrofa [5], the Activity was greater than 80%. In addition, the negative logarithm of the IC50 (pIC50) (in data set [1]; in data set [2]; against Protein-lysine 6-oxidase; in data set [3]) was less than 3.00 in each case. The “inhibition mode (qualitative)” value in the data set filed under Sus scrofa [6] was “Active”.

As to `CCOc1cncc(OCC)c1CN`, the bioavailability (as a rule, dose-corrected exposure relative to a reference, in per cent) in data set [8] was 51.5%. Besides, in data set [9], the half-life (in general, the time needed for the level to fall by half in the phase considered) was 2 h.
